Test results published in ChEMBL document CHEMBL1240369, “Antiviral efficacy of the novel compound BIT225 against HIV-1 release from human macrophages” (Antimicrob Agents Chemother, 2010).
Activity calls are given as the source filed them. The rule behind the calls is not given here.

Tests used:
[1] = system: Human immunodeficiency virus 1; experiment: Antiviral activity against HIV1 Ba-L […] assessed as inhibition integration of virus to host cell genome at 10 uM; assay type: functional; parameters: scale not given: the % may be the effect or the level left
Procedure, shortened: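 Run in TZM-bl indicator cells (HIV-1 integration activates luciferase), not MDM, infected with HIV-1Ba-L in the presence of BIT225 across 0.3125 to 10 μM. Lysates were given luciferin and light was read on an illuminometer. Percent inhibition of integration was taken relative to DMSO-treated control. Data are from three separate experiments.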

MDM [2] = experiment: Inhibition of Vpu ion channel activity in 0.05 MOI HIV1 Ba-L chronically infected in 7-14 days differentiated human MDM cells assessed as viral inhibition measured after 7 days; assay type: cell-based; conditions: Human immunodeficiency virus 1
Procedure, shortened: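 Day 14 MDM from 3 seronegative donors were infected with HIV-2, or with HIV-1 Ba-L as a positive control, at MOI 0.05 for 7 days. Cells were then washed free of extracellular virus and cultured ± 10 μM compound for a further 7 days. Day 28 supernatants were assayed for RT activity by chemiluminescent ELISA, with recombinant RT as the standard.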

[3] = target: Protease (Human immunodeficiency virus 1) (UniProt Q9YQ12); experiment: Inhibition of HIV1 protease assessed as substrate cleavage by cell free assay
Procedure, shortened: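 Cell-free fluorometric protease assay: compound (1–100 μM) was premixed with 2 μM quenched HIV-1 protease substrate 1. Background fluorescence (ex 340/em 490 nm) was read every 5 s for 5 min. HIV-1 protease was then added at 1.5% and cleavage followed for a further 5 min. LPV and EFV served as controls.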

[4] = system: Human immunodeficiency virus 1; experiment: Antiviral activity against HIV1 Ba-L in human MDM assessed as inhibition integration of virus to host cell genome at 100 nM; assay type: functional, organism-based
MDM [5] = experiment: Inhibition of Vpu ion channel in 0.05 MOI HIV1 Ba-L infected in 10 days differentiated human MDM cells assessed as number of gag copy; assay type: cell-based; conditions: Human immunodeficiency virus 1
Procedure, shortened: (§1)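 MDM differentiated for 7, 10 or 14 days were infected with HIV-1 Ba-L across a range of MOIs, washed three times with PBS and cultured 7 days with 10 μM compound or equal-volume DMSO. On day 7 postinfection, supernatant RT activity was measured (and infectivity on TZM-bl cells). Cell lysates went to real-time PCR for LTR-gag DNA, normalised to albumin copies.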

[6] = Selectivity index, ratio of TC50 for human MDM cells to EC50 for HIV1 MDR3761 infected in human MDM cells; assay type: toxicity, cell-based; conditions: read-out: Selectivity Index
MDM [7] = experiment: Inhibition of Vpu ion channel in 0.01 MOI HIV1 Ba-L infected in 7 days differentiated human MDM cells assessed as number of gag copy; assay type: cell-based; conditions: Human immunodeficiency virus 1; procedure, shortened: as §1
[8] = system: Human immunodeficiency virus 2; experiment: Antiviral activity against 0.05 MOI HIV2 noncytopathic strain chronically infected in 7-14 days differentiated human MDM cells assessed as viral inhibition measured after 7 days; assay type: functional
Procedure, shortened: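 Day 14 MDM from three seronegative donors were infected at MOI 0.05 for 7 days, then washed free of extracellular virus. Cultures then ran a further 7 days with or without 10 μM BIT225, from day 21. Day 28 supernatants were assayed by RT activity ELISA. Percent inhibition was taken versus untreated controls, as mean of three donors.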

MDM [9] = experiment: Inhibition of Vpu ion channel in 0.05 MOI HIV1 Ba-L chronically infected in 7-14 days differentiated human MDM cells assessed as viral inhibition at 10 uM after 7 days post treatment measured after 20 days drug washout period; assay type: cell-based; conditions: Human immunodeficiency virus 1
Procedure, shortened: (§2)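 Chronic infection model: MDM were incubated with HIV-1 Ba-L for 3 h and left 7 days unwashed, then washed three times and given a single 10 μM dose (DMSO control). Supernatants were sampled routinely for RT activity. In the washout arm, compound was removed and cells kept drug-free for an additional 20 days.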

[10] = system: Human immunodeficiency virus 1; experiment: Inhibition of HIV1 Vpu ion channel activity
Procedure, shortened: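 Planar lipid bilayer of POPE:POPC (50:50) in n-decane, with 50 mM KCl in 10 mM MES […] in both chambers. Synthetic Vpu peptide (150 ng) was added to cis and trans sides with stirring. K+ current appeared at −100 mV and was recorded at −40 mV, filtered at 1 kHz. Mean currents were taken over 10–30 s before and after compound (40 μM).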

[11] = Selectivity index, ratio of TC50 for human MDM cells to EC50 for HIV1 98IN017 infected in human MDM cells; assay type: toxicity, cell-based; conditions: read-out: Selectivity Index
MDM [12] = experiment: Inhibition of Vpu ion channel in 0.05 MOI HIV1 Ba-L chronically infected in 7 days differentiated human MDM cells assessed as reverse transcriptase activity after 21 days; assay type: cell-based; conditions: Human immunodeficiency virus 1; procedure, shortened: as §2
MDM [13] = experiment: Inhibition of Vpu ion channel in 0.05 MOI HIV1 Ba-L acutely infected in 14 days differentiated human MDM cells assessed as viral release after 7 days relative to control; assay type: cell-based; conditions: Human immunodeficiency virus 1
Procedure, shortened: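 Day 14 MDM were acutely infected with HIV-1 Ba-L at MOI 0.05 for 3 h, washed three times with PBS, then cultured a further 7 days in DMEM10+ with 10 μM compound or equal DMSO. Virus release was measured as supernatant RT activity on day 21 of culture, relative to DMSO controls.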

MDM [14] = experiment: Inhibition of Vpu ion channel in 0.01 MOI HIV1 Ba-L infected in 10 days differentiated human MDM cells assessed as viral inhibition by TZM-bl infectivity assay; assay type: cell-based; conditions: Human immunodeficiency virus 1; procedure, shortened: as §1
MDM [15] = experiment: Inhibition of Vpu ion channel in 0.001 MOI HIV1 Ba-L infected in 14 days differentiated human MDM cells assessed as viral inhibition by RT assay; assay type: cell-based; parameters: scale not given: the % may be the effect or the level left; conditions: Human immunodeficiency virus 1; procedure, shortened: as §1
MDM [16] = experiment: Inhibition of Vpu ion channel in 0.05 MOI HIV1 Ba-L chronically infected in 14 days differentiated human MDM cells assessed as viral inhibition measured after treatment at 11 th day postinfection; assay type: cell-based; conditions: Human immunodeficiency virus 1
MDM [17] = experiment: Inhibition of Vpu ion channel in 0.05 MOI HIV1 Ba-L chronically infected in 7-14 days differentiated human MDM cells assessed as viral inhibition at 10 uM after 7 days post treatment; assay type: cell-based; conditions: Human immunodeficiency virus 1; procedure, shortened: as §2
[18] = Inhibition of Vpu ion channel in HIV1 G-92NG003-G3 in human MDM assessed as inhibition of vrius release; parameters: species or system Human immunodeficiency virus 1
[19] = Selectivity index, ratio of TC50 for human MDM cells to EC50 for HIV1 93BR029 infected in human MDM cells; assay type: toxicity, cell-based; conditions: read-out: Selectivity Index
Procedure, shortened: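 Monocytes were adherence-isolated from seronegative PBMC and differentiated in DMEM with 10% human AB serum. Cells were infected with the R5 subtype F primary isolate (PBMC-grown). Antiviral effect was taken versus DMSO-treated controls. Toxicity was measured in parallel by MTT. The index is mean TC50 divided by mean EC50, from in-house experiments, n = 3.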

MT2 = experiment: Inhibition of Vpu ion channel in 0.05 MOI HIV1 infected in MT2 cells assessed as viral inhibition measured after 7 days by […]; conditions: Human immunodeficiency virus 1
[20] = Inhibition of Vpu ion channel in HIV1 98IN017 in human MDM assessed as inhibition of vrius release; parameters: species or system Human immunodeficiency virus 1

Chain of Protease (Human immunodeficiency virus 1) (Q9YQ12 as listed by the source): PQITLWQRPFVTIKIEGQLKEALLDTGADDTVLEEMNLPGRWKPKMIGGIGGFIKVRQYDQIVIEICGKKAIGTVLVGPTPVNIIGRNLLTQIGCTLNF

Cn1cc(-c2cccc3cc(C(=O)NC(=N)N)ccc23)cn1
Activity [1]: 6% | inhibition (MDM [2]): 66.6% | Activity [3]: inactive | Activity [4]: Active | Activity (MDM [5]): Active | selectivity ratio [6]: 39.3 | Activity (MDM [7]): 1160 | inhibition (INH) [8]: 13.4% | Activity (MDM [9]): inactive | Activity [10]: 40 µM | selectivity ratio [11]: 4.8 | Activity (MDM [12]): < 2 U/ml | inhibition (MDM [13]): 38% | inhibition (MDM [14]): 90.4% | Activity (MDM [15]): 77% | inhibition (MDM [16]): 86.3% | Activity (MDM [17]): Active | EC50 [18]: 1.6 µM | selectivity ratio [19]: 111 | inhibition (MT2): 38.8% | EC50 [20]: 42.2 µM
